# Test results: ChEMBL document CHEMBL1141579, “Synthesis, cytostatic, and antiviral activity of novel 6-[2-(dialkylamino)ethyl]-, 6-(2-alkoxyethyl)-, 6-[2-(alkylsulfanyl)ethyl]-, and 6-[2-(dialkylamino)vinyl]purine nucleosides” (Bioorg Med Chem, 2008)
# pEC50, pIC50: −log10 of the molar value. The source made the active and inactive calls. The rule behind the calls is not given here.
# What was measured:
# HL-60 [1] = test: Cytostatic activity against human HL60 cells ATCC CCL 240 assessed as growth reduction after 72 hrs; type: functional, cell-based; conditions: for pIC50: HL-60, 72 h
# Procedure, shortened: (§1)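 Cells grown in RPMI 1640 with foetal calf serum in 24-well plates. Counted in a haematological analyzer 72 h after drug addition. Inhibition expressed as IC50.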
# CCRF-CEM [2] = test: Cytostatic activity against human CCRF-CEM cells ATCC CCL 119 assessed as growth reduction after 72 hrs; type: functional, cell-based; procedure, shortened: as §1
# L1210 = test: Cytostatic activity against mouse L1210 cells ATCC CCL219 assessed as growth reduction after 72 hrs; type: functional, cell-based; conditions: for pIC50: L1210, 72 h; procedure, shortened: as §1
# Hepatitis C virus = test: Antiviral activity against HCV 1b Con1 replicon in Huh7 cells; type: functional, organism-based, Hepatitis C virus subtype 1b; conditions: Huh-7
# Procedure, shortened: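 Con-1/lucneo replicon cells seeded at 8 × 10^3 per well in medium without Geneticin. Compounds serially diluted in DMSO and added 1:200 (0.5% DMSO final). Incubated 3 days at 37 C. Cells lysed and luciferase activity read by luminometer. EC50 by non-linear regression, N = 2.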
# [3] = Cytotoxicity against human Huh7 cells harboring con1 replicon after 3 days by MTT assay; type: cell-based, Huh-7
# Procedure, shortened: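 Con-1 replicon-bearing Huh-7 cells were seeded at 8 · 10^3 cells per well in medium without Geneticin. Compound was serially diluted in 100% DMSO and added 1:200, giving 0.5% DMSO final. Cells were incubated at 37 C for 3 days. Toxicity was read at the end, in duplicate (N = 2).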
# [4] = Cytotoxicity against human MT4 cells after 5 days; type: cell-based
# Procedure, shortened: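 MT-4 cells were seeded at 2 · 10^3 cells/well. Compounds were serially diluted in culture medium and cells were incubated for 5 days. Survival was measured by CellTiter Glo luminescence, in duplicate (N = 2).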
# CCRF-CEM [5] = test: Cytostatic activity against human CCRF-CEM cells ATCC CCL 119 assessed as cell viability by XTT test; type: functional, cell-based
# Procedure, shortened: (§2)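 Cell viability quantified by the XTT spectrophotometric assay. Inhibition expressed as IC50.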
# HL-60 [6] = test: Cytostatic activity against human HL60 cells ATCC CCL 240 assessed as cell viability by XTT test; type: functional, cell-based; procedure, shortened: as §2
# HL-60 [7] = test: Cell cycle arrest in human HL60 cells assessed as accumulation in S phase at 18 uM relative to control; type: functional
# Procedure, shortened: (§3)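 HL-60 cells treated at the stated concentration, then fixed in ethanol. Stained with propidium iodide in buffer containing RNase A and analysed by flow cytometry. Result given as the ratio of the treated to the control cell fraction in each phase (G1, S, G2/M).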
# HL-60 [8] = test: Cell cycle arrest in human HL60 cells assessed as accumulation in G1 phase at 4.5 uM relative to control; type: functional; procedure, shortened: as §3
# HL-60 [9] = test: Cell cycle arrest in human HL60 cells assessed as accumulation in G2/M phase at 18 uM relative to control; type: functional; procedure, shortened: as §3
# HL-60 [10] = test: Cell cycle arrest in human HL60 cells assessed as accumulation in G1 phase at 18 uM relative to control; type: functional; procedure, shortened: as §3
# HL-60 [11] = test: Cell cycle arrest in human HL60 cells assessed as accumulation in G2/M phase at 4.5 uM relative to control; type: functional; procedure, shortened: as §3
# HL-60 [12] = test: Cell cycle arrest in human HL60 cells assessed as accumulation in S phase at 4.5 uM relative to control; type: functional; procedure, shortened: as §3
# HL-60 [13] = test: Cell cycle arrest in human HL60 cells assessed as accumulation in S phase at 14 uM relative to control; type: functional; procedure, shortened: as §3
# HL-60 [14] = test: Cell cycle arrest in human HL60 cells assessed as accumulation in G1 phase at 14 uM relative to control; type: functional; procedure, shortened: as §3
# HL-60 [15] = test: Cell cycle arrest in human HL60 cells assessed as accumulation in G2/M phase at 14 uM relative to control; type: functional; procedure, shortened: as §3
# HL-60 [16] = test: Cell cycle arrest in human HL60 cells assessed as accumulation in S phase at 3.5 uM relative to control; type: functional; procedure, shortened: as §3
# HL-60 [17] = test: Cell cycle arrest in human HL60 cells assessed as accumulation in G1 phase at 3.5 uM relative to control; type: functional; procedure, shortened: as §3
# HL-60 [18] = test: Cell cycle arrest in human HL60 cells assessed as accumulation in G2/M phase at 3.5 uM relative to control; type: functional; procedure, shortened: as §3
Structure (SMILES),pIC50 (HL-60 [1]),pIC50 (CCRF-CEM [2]),pIC50 (L1210),pEC50 (Hepatitis C virus),Activity (HL-60 [1]),CC50 at 72 h [3],Activity (CCRF-CEM [2]),Activity (L1210),pIC50 (CCRF-CEM [5]),pIC50 (HL-60 [6]),also measured
O=c1[nH]c(=O)n([C@H]2C[C@H](O)[C@@H](CO)O2)cc1F [FLOXURIDINE],7.92,7.77,7.92,,,,,,,,
OC[C@H]1O[C@@H](n2cnc3c(CCN4CCOCC4)ncnc32)C[C@@H]1O,,,,4.60,inactive,> 100 µM,inactive,inactive,,,CC50 at 120 h [4]: 13 µM
CN(C)CCc1ncnc2c1ncn2[C@H]1C[C@H](O)[C@@H](CO)O1,,,,3.94,inactive,> 250 µM,inactive,inactive,,,
CN(C)CCc1ncnc2c1ncn2[C@@H]1O[C@H](CO)[C@@H](O)[C@H]1O,,,,5.15,inactive,20 µM,inactive,inactive,,,
OC[C@H]1O[C@@H](n2cnc3c(CCSc4nc5ccccc5s4)ncnc32)[C@H](O)[C@@H]1O,,,,< 4.00,inactive,> 100 µM,inactive,inactive,,,
CCN(/C=C/c1ncnc2c1ncn2[C@@H]1O[C@H](CO)[C@@H](O)[C@H]1O)CC,5.64,6.00,5.66,5.40,,8 µM,,,6.17,6.09,
CN(/C=C/c1ncnc2c1ncn2[C@@H]1O[C@H](CO)[C@@H](O)[C@H]1O)Cc1ccccc1,5.44,5.64,5.68,6.47,,1 µM,,,6.11,6.24,
C[C@@]1(O)[C@H](O)[C@@H](CO)O[C@H]1n1cnc2c(N)ncnc21,,,,6.64,,> 100 µM,,,,,
CCN(CC)CCc1ncnc2c1ncn2[C@@H]1O[C@H](CO)[C@@H](O)[C@H]1O,5.17,5.90,5.28,5.17,,45 µM,,,6.10,4.76,Activity (HL-60 [7]): 0.78; Activity (HL-60 [8]): 0.99; Activity (HL-60 [9]): 0.65; Activity (HL-60 [10]): 1.38; Activity (HL-60 [11]): 0.8; Activity (HL-60 [12]): 1.08
COCCc1ncnc2c1ncn2[C@@H]1O[C@H](CO)[C@@H](O)[C@H]1O,,,,4.40,inactive,> 100 µM,inactive,inactive,,,CC50 at 120 h [4]: 13 µM
CCCCN(/C=C/c1ncnc2c1ncn2[C@@H]1O[C@H](CO)[C@@H](O)[C@H]1O)CCCC,5.14,5.60,5.70,6.00,,2 µM,,,6.08,6.08,
CCCCN(/C=C/c1ncnc2c1ncn2[C@H]1C[C@H](O)[C@@H](CO)O1)CCCC,,,,4.07,inactive,> 100 µM,inactive,inactive,,,
OC[C@H]1O[C@@H](n2cnc3c(CCSCc4ccccc4)ncnc32)[C@H](O)[C@@H]1O,,,,< 4.00,inactive,> 100 µM,inactive,inactive,,,
OC[C@H]1O[C@@H](n2cnc3c(CCN4CCCCC4)ncnc32)[C@H](O)[C@@H]1O,,,,4.43,inactive,> 250 µM,inactive,inactive,,,
OC[C@H]1O[C@@H](n2cnc3c(/C=C/N4CCCCC4)ncnc32)[C@H](O)[C@@H]1O,5.64,5.68,5.81,6.00,,26 µM,,,6.49,6.36,CC50 at 120 h [4]: 6 µM
CSCCc1ncnc2c1ncn2[C@@H]1O[C@H](CO)[C@@H](O)[C@H]1O,,,,< 4.00,inactive,> 100 µM,inactive,inactive,,,
CN(CCc1ncnc2c1ncn2[C@@H]1O[C@H](CO)[C@@H](O)[C@H]1O)Cc1ccccc1,4.95,5.24,5.10,4.96,,132 µM,,,5.23,4.75,Activity (HL-60 [8]): 1.08; Activity (HL-60 [11]): 0.94; Activity (HL-60 [12]): 0.95
CCCCN(CCCC)CCc1ncnc2c1ncn2[C@@H]1O[C@H](CO)[C@@H](O)[C@H]1O,5.28,5.19,5.36,5.25,,37 µM,,,5.34,4.86,Activity (HL-60 [13]): 0.68; Activity (HL-60 [14]): 1.51; Activity (HL-60 [15]): 0.64; Activity (HL-60 [16]): 1.15; Activity (HL-60 [17]): 0.85; Activity (HL-60 [18]): 0.93
OC[C@H]1O[C@@H](n2cnc3c(/C=C/N4CCCCC4)ncnc32)C[C@@H]1O,,,,4.28,inactive,> 100 µM,inactive,inactive,,,
OC[C@H]1O[C@@H](n2cnc3c(CC4SCCS4)ncnc32)[C@H](O)[C@@H]1O,,,,< 4.00,inactive,> 100 µM,inactive,inactive,,,
OC[C@H]1O[C@@H](n2cnc3c(/C=C/N4CCOCC4)ncnc32)[C@H](O)[C@@H]1O,5.35,5.62,5.64,5.30,,23 µM,,,6.39,6.51,
COC(=O)CSCCc1ncnc2c1ncn2[C@@H]1O[C@H](CO)[C@@H](O)[C@H]1O,,,,4.27,inactive,> 100 µM,inactive,inactive,,,CC50 at 120 h [4]: > 100 µM
CN(C)/C=C/c1ncnc2c1ncn2[C@@H]1O[C@H](CO)[C@@H](O)[C@H]1O,5.48,5.90,5.66,5.40,,5 µM,,,6.10,6.21,
OC[C@H]1O[C@@H](n2cnc3c(CCN4CCOCC4)ncnc32)[C@H](O)[C@@H]1O,,,,5.22,inactive,31 µM,inactive,inactive,,,
